From ChEMBL document CHEMBL1641444, “Synthesis and evaluation of 6-[1-(2-[(18)F]fluoro-3-pyridyl)-5-methyl-1H-1,2,3-triazol-4-yl]quinoline for positron emission tomography imaging of the metabotropic glutamate receptor type 1 in brain” (Bioorg Med Chem, 2011)

Key:
[1] = Biodistribution in olfactory bulb of Sprague-Dawley rat at 17 MBq, iv after 15 mins by dissection method; assay type: ADME, organism-based; conditions: in vivo, 0.25 h
In short: (§1)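 [¹⁸F]7a in saline (average 17 MBq/200 µL, 0.11 nmol) was given by tail vein. Rats were killed by cervical dislocation at 5, 15 or 30 min, with three rats per time point. Tissue radioactivity was measured by gamma counting, decay-corrected and expressed as %ID per gram of wet tissue.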

Kidney [2] = experiment: Biodistribution in kidney of Sprague-Dawley rat at 17 MBq, iv after 15 mins by dissection method; assay type: ADME, organism-based; conditions: in vivo, 0.25 h
In short: (§2)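 The [18F]ligand was given to rats as a saline solution (average 17 MBq, about 0.11 nmol) via the tail vein. Three rats per time point were killed by cervical dislocation at 5, 15 and 30 min. Dissected tissues were gamma-counted with decay correction, and results are expressed as % injected dose per gram of wet tissue.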

Hippocampus = experiment: Biodistribution in hippocampus of Sprague-Dawley rat at 17 MBq, iv after 5 mins by dissection method; assay type: ADME, organism-based; conditions: in vivo; in short: as §2
Muscle tissue [3] = experiment: Biodistribution in muscle of Sprague-Dawley rat at 17 MBq, iv after 5 mins by dissection method; assay type: ADME, organism-based; conditions: in vivo; in short: as §1
[4] = Ratio of drug uptake in Sprague-Dawley rat hippocampus to medulla at 17 MBq, iv after 10 to 15 mins by small-animal PET; conditions: in vivo
[5] = Biodistribution in whole brain of Sprague-Dawley rat at 17 MBq, iv after 15 mins by dissection method; assay type: ADME, organism-based; conditions: in vivo, 0.25 h; in short: as §1
[6] = Biodistribution in pons-medulla of Sprague-Dawley rat at 17 MBq, iv after 15 mins by dissection method; assay type: ADME, organism-based; conditions: in vivo, 0.25 h; in short: as §1
Muscle tissue [7] = experiment: Biodistribution in muscle of Sprague-Dawley rat at 17 MBq, iv after 30 mins by dissection method; assay type: ADME, organism-based; conditions: in vivo, 0.5 h; in short: as §1
Cerebral cortex = experiment: Biodistribution in cerebral cortex of Sprague-Dawley rat at 17 MBq, iv after 5 mins by dissection method; assay type: ADME, organism-based; conditions: in vivo; in short: as §2
Blood [8] = experiment: Biodistribution in blood of Sprague-Dawley rat at 17 MBq, iv after 30 mins by dissection method; assay type: ADME, organism-based; conditions: in vivo, 0.5 h; in short: as §2
[9] = Biodistribution in whole brain of Sprague-Dawley rat at 17 MBq, iv after 5 mins by dissection method; assay type: ADME, organism-based; conditions: in vivo; in short: as §1
Blood [10] = experiment: Biodistribution in blood of Sprague-Dawley rat at 17 MBq, iv after 15 mins by dissection method; assay type: ADME, organism-based; conditions: in vivo, 0.25 h; in short: as §2
[11] = Biodistribution in small intestine of Sprague-Dawley rat at 17 MBq, iv after 30 mins by dissection method; assay type: ADME, organism-based; conditions: in vivo, 0.5 h; in short: as §1
Cerebellum = experiment: Biodistribution in cerebellum of Sprague-Dawley rat at 17 MBq, iv after 15 mins by dissection method; assay type: ADME, organism-based; conditions: in vivo, 0.25 h; in short: as §2
[12] = Metabolic stability in plasma of ddy mouse assessed as reduction of parent compound level at 3.7 MBq, iv after 15 mins by HPLC analysis; set-up: scale not given: the % may be the effect or the level left; conditions: 0.25 h
Muscle tissue [13] = experiment: Biodistribution in muscle of Sprague-Dawley rat at 17 MBq, iv after 15 mins by dissection method; assay type: ADME, organism-based; conditions: in vivo, 0.25 h; in short: as §1
Spleen = experiment: Biodistribution in spleen of Sprague-Dawley rat at 17 MBq, iv after 15 mins by dissection method; assay type: ADME, organism-based; conditions: in vivo, 0.25 h; in short: as §1
Liver [14] = experiment: Biodistribution in liver of Sprague-Dawley rat at 17 MBq, iv after 15 mins by dissection method; assay type: ADME, organism-based; conditions: in vivo, 0.25 h; in short: as §2
[15] = test system: Cerebellum (Mus musculus); experiment: Metabolic stability in cerebellum of mouse assessed as reduction of parent compound level at 3.7 MBq, iv after 15 mins by HPLC analysis; set-up: scale not given: the % may be the effect or the level left; conditions: in vivo, 0.25 h
Liver [16] = experiment: Biodistribution in liver of Sprague-Dawley rat at 17 MBq, iv after 30 mins by dissection method; assay type: ADME, organism-based; conditions: in vivo, 0.5 h; in short: as §1
[17] = Biodistribution in small intestine of Sprague-Dawley rat at 17 MBq, iv after 15 mins by dissection method; assay type: ADME, organism-based; conditions: in vivo, 0.25 h; in short: as §1
Bone [18] = experiment: Biodistribution in bone of Sprague-Dawley rat at 17 MBq, iv after 5 mins by dissection method; assay type: ADME, organism-based, Bone element; conditions: in vivo; in short: as §2
Kidney [19] = experiment: Biodistribution in kidney of Sprague-Dawley rat at 17 MBq, iv after 30 mins by dissection method; assay type: ADME, organism-based; conditions: in vivo, 0.5 h; in short: as §2
Bone [20] = experiment: Biodistribution in bone of Sprague-Dawley rat at 17 MBq, iv after 30 mins by dissection method; assay type: ADME, organism-based, Bone element; conditions: in vivo, 0.5 h; in short: as §2
Striatum = experiment: Biodistribution in striatum of Sprague-Dawley rat at 17 MBq, iv after 5 mins by dissection method; assay type: ADME, organism-based; conditions: in vivo; in short: as §1
Bone [21] = experiment: Biodistribution in bone of Sprague-Dawley rat at 17 MBq, iv after 15 mins by dissection method; assay type: ADME, organism-based, Bone element; conditions: in vivo, 0.25 h; in short: as §2
[22] = Biodistribution in whole brain of Sprague-Dawley rat at 17 MBq, iv after 30 mins by dissection method; assay type: ADME, organism-based; conditions: in vivo, 0.5 h; in short: as §1

## Cc1c(-c2ccc3ncccc3c2)nnn1-c1cccnc1[18F]
[1]
  Drug uptake: 0.24 % ID/g
Kidney [2]
  Drug uptake: 0.57 % ID/g
Hippocampus
  Drug uptake: 0.58 % ID/g
Muscle tissue [3]
  Drug uptake: 0.28 % ID/g
[4]
  Ratio: 1.42
[5]
  Drug uptake: 0.23 % ID/g
[6]
  Drug uptake: 0.21 % ID/g
Muscle tissue [7]
  Drug uptake: 0.1 % ID/g
Cerebral cortex
  Drug uptake: 0.44 % ID/g
Blood [8]
  Drug uptake: 0.15 % ID/g
[9]
  Drug uptake: 0.52 % ID/g
Blood [10]
  Drug uptake: 0.26 % ID/g
[11]
  Drug uptake: 1.74 % ID/g
Cerebellum
  Drug uptake: 0.54 % ID/g
[12]
  Stability: 23%
Muscle tissue [13]
  Drug uptake: 0.14 % ID/g
Spleen
  Drug uptake: 0.25 % ID/g
Liver [14]
  Drug uptake: 2.04 % ID/g
[15]
  Stability: 91%
Liver [16]
  Drug uptake: 1.93 % ID/g
[17]
  Drug uptake: 4.64 % ID/g
Bone [18]
  Drug uptake: 0.22 % ID/g
Kidney [19]
  Drug uptake: 0.39 % ID/g
Bone [20]
  Drug uptake: 0.22 % ID/g
Striatum
  Drug uptake: 0.54 % ID/g
Bone [21]
  Drug uptake: 0.15 % ID/g
[22]
  Drug uptake: 0.11 % ID/g
